TRAIL sens C8: sensitizes caspase-8 expressing cells to TRAIL; NB7+C8 cells + TRAIL, ATPlite viability luminescence; inhibition (viability loss, TRAIL sensitization), % at 10 µM; 360,000 tested, 1% active;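 active means compounds causing at least 50% loss of cell viability in the single-dose screen, relative to plate controls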
STAT1 inh: inhibitors of IFN-gamma induced STAT1 signaling | NIH 3T3 STAT1-luciferase reporter, luminescence | inhibition, % at 5.5 µM | 200,000 tested, 0.35% active | AID 920;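 active means inhibition above a set limit, the mean inhibition across all tested compounds plus 3 SD, cut at about 34% in these data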;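 further: 0% = IFN-gamma with DMSO and 100% = IFN-gamma with 300 µM nifuroxazide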
STAT3 inh-1: inhibitors of IL-6 induced STAT3 signaling; 190,000 tested, 0.89% active; inhibition, % at 5.5 µM; U3A cells, IL-6 STAT3-luciferase reporter, luminescence; host cell line lacks STAT1;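 active means inhibition above the mean inhibition across all screened compounds plus 3 SD, cut at about 44% in these data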;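 further: 0% = DMSO only wells and 100% = 100 µM nifuroxazide control wells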
PPC-1+TRAIL kill: compounds killing PPC-1 cancer cells with TRAIL present (potentiator screen, no TRAIL-free arm); PPC-1 cells + TRAIL, ATPLite viability luminescence; cell killing (% activity), % at 4 µM or 5 µM; 220,000 tested, 0.41% active;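 active means cell killing above 50% in the first pass at 4 µM, then a duplicate retest at 5 µM averaging 50% or more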;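 further: plate controls were cells with TRAIL plus DMSO for no effect and medium-only wells lacking cells for full effect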
STAT3 activator: activators of IL-6 induced STAT3 signaling | U3A cells, IL-6 STAT3-luciferase reporter, luminescence; 100% = signal with IL-6 EC80 alone | 190,000 tested, 0.91% active | activation (% of control), % at 5.6 µM;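 active means activation above the screen-wide mean of compound activation plus 3 SD, cut at about 130% in these data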;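 further: 0% = background luminescence of wells with medium and substrate only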
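Test system: human U3A cells carrying STAT3-luciferase construct; control set: IL-6-only wells as 100% reference; timing: compound pre-incubation 1 h before IL-6, then 6 h stimulation at 37 °C; also added: IL-6 stimulus at 33 ng/mL final; evaluation: % activation versus median of IL-6-stimulated wells; detection: reporter luminescence signal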
STAT3 inh-2: STAT3 inhibition, confirmation assay; shares compounds with STAT3 inh-1; U3A cells, IL-6 STAT3 luciferase reporter, luminescence; cell line lacks STAT1; inhibition, % at 5.7 µM; 1,200 tested, 45% active; AID 1265;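 active means inhibition above the hit cutoff computed for the primary STAT3 screen, cut at about 44% in these data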;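 further: 0% = IL-6 plus DMSO and 100% = IL-6 plus nifuroxazide control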
NFkB inh STAT3ct: inhibits NF-kappaB, counter-screen to STAT3 inhibitors; shares compounds with STAT3 inh-1; HEK293T NF-kB luciferase reporter, TNF-alpha induced; inhibition, % at 5.7 µM; 1,200 tested, 36% active; AID 1308;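 active means inhibition above the mean of solvent-only control wells plus 3 SD, cutoff set per campaign, cut at about 13% in these data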;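 further: 0% = TNF-alpha with DMSO and 100% = TNF-alpha with MG high control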
STAT1 inh 2: inhibits STAT1, counter-screen to STAT3 inhibitors | shares compounds with STAT3 inh-1 | NIH 3T3 STAT1-luciferase reporter, IFN-gamma induced, luminescence | inhibition, % at 5.7 µM | 1,200 tested, 27% active | AID 1317;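 active means inhibition above the mean plus 3 SD of solvent-only control wells, limit set per screening run, cut at about 16% in these data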;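 further: 0% = DMSO with IFN-gamma and 100% = nifuroxazide control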
The depositor's hits bear a star; nt = no result shown. Most compounds without a hit are left out; they make up all but 1.8% or so of the library.

SMILES	TRAIL sens C8	STAT1 inh	STAT3 inh-1	PPC-1+TRAIL kill	STAT3 activator	STAT3 inh-2	NFkB inh STAT3ct	STAT1 inh 2
C=CCC[C@H](Cc1ccc(F)cc1)C(=O)OC[C@H](Cc1c[nH]c2ccccc12)NC(=O)[C@@H](CC=C)CC(=O)N[C@H](CO)Cc1ccccc1	19	nt	nt	nt	nt	nt	nt	nt
Cc1cc(=O)oc2ccc(OCC(=O)N3CCC(C)CC3)cc12	-5	1	-35	-1	135*	nt	nt	nt
Cc1onc(-c2cccc(Cl)c2Cl)c1C(=O)O/N=C(\N)c1ccc([N+](=O)[O-])o1	4	nt	nt	10	nt	nt	nt	nt
Cc1cc(Cl)c(S(=O)(=O)N2CCN(c3ccc(F)cc3)CC2)cc1OCC(=O)NC1CCCCC1	27	18	88*	11	27	85*	35*	10
CC(=O)c1ccc(N=Nc2ccc(N(C)C)cc2)cc1	78*	-19	52*	45	56	47*	22*	-69
COc1ccc(-c2c[n+]3c(n2-c2ccccc2)CCCCC3)cc1	35	21	28	13	75	nt	nt	nt
CCOC(=O)c1sc(NC(=O)c2ccc(OC(C)=O)cc2)nc1C	65*	-19	39	50	69	nt	nt	nt
COc1cc2c(cc1OC)C1=NC(=O)CN1C(SCc1ccccc1C)=N2	-1	12	47*	8	64	43	20*	9
O=C(C[C@H]1C[C@H](C(=O)N2CCCCC2)[C@@]2(CCc3ccccc3)c3[nH]c4ccc(Cl)cc4c3CCN2C1=O)NCCc1ccccn1	18	nt	nt	nt	nt	nt	nt	nt
O=C(Nc1ccc(Oc2cccnc2)cc1)c1ccc([N+](=O)[O-])cc1	15	12	69*	18	45	65*	23*	1
CC(=O)c1ccc(N=Nc2ccc(C)cc2)cc1	47	31	82*	44	33	44*	-10	-96
O=C1Nc2ccc(Br)cc2C1(O)c1ccccc1 (stereo not given)	3	nt	nt	nt	nt	nt	nt	nt
COc1cccc(-n2c(C)nc3c(cnn3-c3ccc(Cl)cc3)c2=O)c1	20	12	55*	18	56	41	6	16*
CC(C)C[C@H]1CN([C@@H](Cc2ccc(O)cc2)CN2CCCC2CN2C(=S)NC[C@@H]2Cc2ccccc2)C(=S)N1CC1CCCCC1 (stereo not given in full)	-10	nt	nt	nt	nt	nt	nt	nt
O=C(Nc1ccccc1)Nc1ccc(Cl)nc1Cl	-6	nt	nt	nt	nt	nt	nt	nt
CCC(=O)N1CCCc2cc(S(=O)(=O)N3CCN(c4ccccc4F)CC3)ccc21	83*	21	53*	8	62	36	11	12
Cc1cc(Br)cn2c(Cc3ccsc3)c(C(C)(C)C)nc12	-6	nt	nt	nt	nt	nt	nt	nt
O=C(/C=C/c1cccc(Cl)c1Cl)OCC(=O)N1CCOCC1	2	nt	nt	nt	nt	nt	nt	nt
O=C1c2ccccc2C(=O)C1c1nccc2ccccc12	89*	-23	62*	-3	51	4	49*	-26
Cc1cc(C)n(-c2ccc(C(=O)Nc3cccc(S(=O)(=O)N4CCCC4)c3)cc2)n1	18	23	44*	19	66	39	4	9
O=C(NCc1ccccc1)C1c2ccccc2OCC(=O)N1CCc1c[nH]c2ccccc12 (stereo not given)	-21	nt	nt	nt	nt	nt	nt	nt
CCCCCCCc1ccc(-c2ccc(O)cc2)nc1	24	-10	54*	-1	56	62*	0	-12
Oc1ccc(-c2cn3cc(C(F)(F)F)ccc3n2)cc1	89*	2	83*	85*	29	80*	39*	18*
CCC(=O)Nc1sc2c(c1C(N)=O)CCN(C(C)=O)C2	3	-2	7	nt	95	nt	nt	nt
CCCCCCCN(C(=O)CCl)c1ccccc1C	88*	3	-10	18	104	nt	nt	nt
SMILES	TRAIL sens C8	STAT1 inh	STAT3 inh-1	PPC-1+TRAIL kill	STAT3 activator	STAT3 inh-2	NFkB inh STAT3ct	STAT1 inh 2
CCN1/C(=C/c2ccc3ccccc3[n+]2CC)C=Cc2ccccc21	59*	29	92*	39	23	90*	52*	22*
O=C(c1ccc2c(=O)n(-c3ccccc3)c(=S)[nH]c2c1)N1CCCCC1	9	26	47*	10	63	51*	14*	25*
CC1(c2nnnn2-c2ccc3c(c2)OCCO3)CCC(=O)N1CCc1ccccc1F (stereo not given)	-12	nt	nt	nt	nt	nt	nt	nt
Cc1cc(Cl)c(S(=O)(=O)N2CCN(c3ccc(F)cc3)CC2)cc1OCC(N)=O	0	4	45*	10	65	34	6	1
COc1cccc(CN(C)C(=O)c2cc(COc3ccc4ncccc4c3)on2)c1	46	35*	74*	5	38	64*	18*	19*
O=C(Nc1ccc(Cl)c(S(=O)(=O)N2CCOCC2)c1)c1ccc(OCC2CCCO2)cc1 (stereo not given)	51*	26	54*	11	58	61*	22*	9
COc1ccc2c(c1)N(C)/C(=C/c1cccc[n+]1C)S2	17	nt	nt	nt	nt	nt	nt	nt
CC(=O)c1ccc2ccccc2c1OC(=O)c1ccncc1	-7	nt	nt	nt	nt	nt	nt	nt
N#CC1=C(N)Oc2cc(N)ccc2C1c1cccc(F)c1 (stereo not given)	26	nt	nt	nt	nt	nt	nt	nt
Cc1ccc(OC(=O)c2ccc3nc(C)sc3c2)cc1	nt	24	57*	25	52	-12	-27	-49
O=C(Nc1cc(Cl)ccn1)C1CCN(S(=O)(=O)c2cccs2)CC1	19	0	51*	25	56	43	1	-7
O=S(=O)(c1cccs1)N1CCN(CC(O)COc2cc(Cl)ccc2Cl)CC1 (stereo not given)	7	21	54*	17	57	35	15*	17*
Brc1cccc(-c2nc3c4ccccc4ccn3c2Cc2ccccc2)c1	-5	nt	nt	nt	nt	nt	nt	nt
COC(=O)Cn1ncc(N2CC(C)OC(C)C2)c(Cl)c1=O (stereo not given)	-9	nt	nt	nt	nt	nt	nt	nt
O/C(=C\c1ccc2ccccc2n1)c1ccc(O)cc1O	66*	4	61*	48	52	29	-21	-88
O=C(/C=C/Nc1ccccc1F)c1cccs1	87*	0	61*	50*	48	2	16*	-46
Cc1ccc(S(=O)(=O)NCc2cc(=O)n(C)c(=O)n2C)cc1C	-11	nt	nt	nt	nt	nt	nt	nt
Cc1cccc(COc2ccccc2C(=O)OCC(=O)N(C)c2c(N)n(Cc3ccccc3)c(=O)[nH]c2=O)c1	12	nt	nt	nt	nt	nt	nt	nt
O=C(Nc1nc2ccccc2[nH]1)c1ccc([N+](=O)[O-])cc1	51*	-19	55*	48	56	16	-19	-92
CC1CC(=O)c2c(cc3c(-c4c(O)cc(O)c5c(O)c6c(cc45)OC(C)CC6=O)c(O)cc(O)c3c2O)O1 (stereo not given)	88*	7	nt	14	nt	nt	nt	nt
